Paper PMC5154386 (Journal of medicinal chemistry, 2015)
≈ marks a conversion by molar mass, not a printed value.

Tests used:
[1] = tested on: A549 cell line; assay: Mammalian cell cytotoxicity assay; format: cell-based
[2] = tested on: murine red blood cells (mRBCs); assay: Hemolytic assay; format: cell-based, mouse; settings: for hemolysis: at higher concentrations
Summary of the method: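 Hemolysis was measured on murine red blood cells exposed to the test compounds. Gramicidin, amphotericin B and the parent aminoglycoside were run as comparators.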

[3] = tested on: BEAS-2B cell line; assay: Mammalian cell cytotoxicity assay; format: cell-based
[4] = tested on: S. aureus ATCC 29213 (V); assay: Antibacterial MIC determination; format: cell-based; settings: Staphylococcus aureus, ATCC29213
Summary of the method: (§1)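 MICs in μg/mL against a panel of 11 Gram-positive strains (including MRSA strains and VRE) and six Gram-negative strains. The panel held strains both susceptible and resistant to the parent aminoglycoside, each coded by a roman numeral. Each determination was run at least in duplicate.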

[5] = tested on: S. aureus NRS385 (USA 300) (VIII); assay: Antibacterial MIC determination; format: cell-based; settings: Staphylococcus aureus, NRS385|USA300
Summary of the method: as §1

[6] = tested on: various yeast strains and filamentous fungi; assay: Antifungal MIC, summary over the fungal strains tested; format: cell-based, Candida and Aspergillus species; settings: for MIC values, range: range over the fungal strains tested; for MIC of sulfone relative to MIC of corresponding thioether: collection of fungal strains, generally
[7] = tested on: C. albicans ATCC 10231 (strain A); assay: Spontaneous frequency of resistance; format: cell-based
[8] = tested on: C. albicans ATCC 64124 (strain B); assay: Time-kill assay; format: cell-based; settings: for time-kill activity at subinhibitory concentration: 1/2 MIC, 24 h period; for time to complete fungal cell death: at MIC
[9] = tested on: Aspergillus nidulans ATCC 38163 (H); assay: Antifungal MIC determination; format: cell-based; settings: Aspergillus nidulans (strain H)
[10] = tested on: various yeast strains (C. albicans); assay: In vitro combination study with POS, summary over yeast strains; format: cell-based; settings: for lowering of the MIC value by POS: in combination with POS; for FICI values, range: with POS, all tested fungal strains (except 3d against strain A)
Summary of the method: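 Posaconazole was tested in combination with the test compound against yeast strains, both azole-resistant and azole-susceptible. FICI = (MIC of A in combination / MIC of A alone) + (MIC of B in combination / MIC of B alone). FICI ≤ 0.5 was scored synergy, 0.5 < FICI < 4 no interaction, and FICI ≥ 4 antagonism.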

[11] = tested on: MRSA (III); assay: Antibacterial MIC determination; format: cell-based; settings: Staphylococcus aureus
Summary of the method: as §1

[12] = tested on: AAC(3), AAC(2′), and AAC(6′); assay: TLC assessment of modification by AACs alone and together; format: biochemical; settings: for modification by three AACs used simultaneously (TLC): AAC(3), AAC(2′) and AAC(6′) simultaneously
[13] = tested on: S. aureus NRS383 (USA 200) (VII); assay: Antibacterial MIC determination; format: cell-based; settings: Staphylococcus aureus, NRS383|USA200
Summary of the method: as §1

[14] = tested on: Pythium insidiosum; settings: in vitro; cited from earlier work
[15] = cited from earlier work
[16] = tested on: E. coli MC1061 (XIV); assay: Antibacterial MIC determination; format: cell-based; settings: Escherichia coli
Summary of the method: as §1

[17] = tested on: K. pneumoniae ATCC 27736 (XV); assay: Antibacterial MIC determination; format: cell-based; settings: Klebsiella pneumoniae, ATCC27736
Summary of the method: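 MIC in μg/mL against a panel of Gram-positive and Gram-negative strains that includes strains susceptible and resistant to the parent aminoglycoside; each determination done at least in duplicate.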

[18] = tested on: tested Gram-positive bacteria; assay: Antibacterial MIC, summary over the Gram-positive panel; format: cell-based; settings: iv
Summary of the method: as §1

[19] = tested on: Gram-negative bacterial strains tested; assay: Antibacterial MIC, summary over the Gram-negative panel; format: cell-based
[20] = at 50× MIC, MIC as in combination with POS

With CCCCCCCCSC[C@@H]1O[C@@H](O[C@@H]2[C@@H](O)[C@H](O[C@@H]3O[C@@H](CN)[C@H](O)[C@@H](O)[C@@H]3N)[C@@H](N)C[C@H]2N)[C@@H](O)[C@H](N)[C@H]1O [Compound 3a] the toxicity [1] was “little to no toxicity”, the hemolysis [2] was “little to no hemolysis” and the toxicity [3] was “little to no toxicity”.
With CCCCCCCCCCSC[C@@H]1O[C@@H](O[C@@H]2[C@@H](O)[C@H](O[C@@H]3O[C@@H](CN)[C@H](O)[C@@H](O)[C@@H]3N)[C@@H](N)C[C@H]2N)[C@@H](O)[C@H](N)[C@H]1O [Compound 3b] the toxicity [1] was “little to no toxicity”, the hemolysis [2] was “little to no hemolysis” and the toxicity [3] was “little to no toxicity”. For the same compound, the MIC [4] was 16 to 32 mg/L (≈ 25 to 50 µM) and the MIC [5] was 32 to 64 mg/L (≈ 50 to 100 µM).
With CCCCCCCCCCCCSC[C@@H]1O[C@@H](O[C@@H]2[C@@H](O)[C@H](O[C@@H]3O[C@@H](CN)[C@H](O)[C@@H](O)[C@@H]3N)[C@@H](N)C[C@H]2N)[C@@H](O)[C@H](N)[C@H]1O [Compound 3c] the “MIC values, range” value [6] was no more than 1.95 to 31.2 mg/L, the mRBCs lysed ([2]; 50× MIC, MIC as in combination with POS) was 60% and the “less hemolytic than AmB” value [2, 20] was ~ 30%. The “less hemolytic than gramicidin” value [2, 20] was ~ 20%, the mutants ([7]; 3c (8 μg/mL) and POS (0.25 μg/mL), 96 h incubation) was 24 colonies and the “spontaneous frequency rate of resistance” value ([7]; combination of 3c and POS) was 2.4 × 10^−7. For the same compound, the “time-kill activity at subinhibitory concentration” value [8] was “fungistatic activity”, the “time to complete fungal cell death” value [8] was 24 h and the “times better than KANB” value [9] was 64 times. The “lowering of the MIC value by POS” value [10] was 4–16 fold and the “FICI values, range” value [10] was 0.07 to 0.31.
In the case of CCCCCCCCCCCCCCSC[C@@H]1O[C@@H](O[C@@H]2[C@@H](O)[C@H](O[C@@H]3O[C@@H](CN)[C@H](O)[C@@H](O)[C@@H]3N)[C@@H](N)C[C@H]2N)[C@@H](O)[C@H](N)[C@H]1O [Compound 3d], the “MIC values, range” value [6] is reported as no more than 1.95 to 15.6 mg/L, the “time-kill activity at subinhibitory concentration” value [8] is reported as “fungistatic activity” and the “time to complete fungal cell death” value [8] is reported as 12 h. The MIC [11] was 32 to 64 mg/L (≈ 46 to 92 µM), the “lowering of the MIC value by POS” value [10] was 2–8 fold and the “FICI values, range” value [10] was 0.07 to 0.31. The MIC [5] was 16 to 32 mg/L (≈ 23 to 46 µM), the “modification by three AACs used simultaneously (TLC)” value [12] was “only the 3-monoacetylated product was obtained” and the MIC [13] was 8 to 16 mg/L (≈ 11.5 to 23 µM).
In the case of CCCCCCCCCCCCCCCCSC[C@@H]1O[C@@H](O[C@@H]2[C@@H](O)[C@H](O[C@@H]3O[C@@H](CN)[C@H](O)[C@@H](O)[C@@H]3N)[C@@H](N)C[C@H]2N)[C@@H](O)[C@H](N)[C@H]1O [Compound 3e], the “MIC values, range” value [6] is reported as 1.95 to 3.9 mg/L, the “times more effective than KANB” value ([6]; several of the tested yeast strains) is reported as 32 times and the “times better than FLC” value [9] is reported as 32 times. The “times better than KANB” value [9] was 64 times.
In the case of CCCCCCCCCCCCS(=O)(=O)C[C@@H]1O[C@@H](O[C@@H]2[C@@H](O)[C@H](O[C@@H]3O[C@@H](CN)[C@H](O)[C@@H](O)[C@@H]3N)[C@@H](N)C[C@H]2N)[C@@H](O)[C@H](N)[C@H]1O [Compound 4c], the “MIC of sulfone relative to MIC of corresponding thioether” value [6] is reported as no more than 2 fold dilution.
In the case of CCCCCCCCCCCCCCS(=O)(=O)C[C@@H]1O[C@@H](O[C@@H]2[C@@H](O)[C@H](O[C@@H]3O[C@@H](CN)[C@H](O)[C@@H](O)[C@@H]3N)[C@@H](N)C[C@H]2N)[C@@H](O)[C@H](N)[C@H]1O [Compound 4d], the “MIC of sulfone relative to MIC of corresponding thioether” value [6] is reported as no more than 2 fold dilution.
For CNC(C)C1CCC(N)C(OC2C(N)CC(N)C(OC3OCC(C)(O)C(NC)C3O)C2O)O1 (stereo not shown) [GEN, gentamicin], the “concentration displaying antifungal activity (antifungal MIC)” value [14] is given as 64 mg/L and the safe serum concentration [15] is given as 30 to 40 µg/mL.
Compound NC[C@H]1O[C@H](O[C@H]2[C@H](O)[C@@H](O[C@H]3O[C@H](CO)[C@@H](O)[C@H](N)[C@H]3O)[C@H](N)C[C@@H]2N)[C@H](O)[C@@H](O)[C@@H]1O [KANA, kanamycin A] has an MIC [16] of 8 to 16 mg/L (≈ 16.5 to 33 µM), an MIC [17] of 16 to 32 mg/L (≈ 33 to 66 µM) and an MIC [18] greater than 128 mg/L.
With NC[C@H]1O[C@H](O[C@H]2[C@H](O)[C@@H](O[C@H]3O[C@H](CO)[C@@H](O)[C@H](N)[C@H]3O)[C@H](N)C[C@@H]2N)[C@H](N)[C@@H](O)[C@@H]1O [KANB, kanamycin B, reference compound] the MIC [19] was no more than 16 mg/L, the toxicity [1] was “little to no toxicity” and the hemolysis [2] was “little to no hemolysis”. The toxicity [3] was “little to no toxicity”, the “modification by three AACs used simultaneously (TLC)” value [12] was “converted to a diacetylated adduct” and the “modification by a single AAC (TLC)” value ([12]; individually subjected to AAC(3), AAC(2′), or AAC(6′) overnight) was “completely converted to its corresponding monoacetylated product”.
For NC[C@@H]1O[C@H](O[C@H]2[C@@H](O)[C@H](O[C@@H]3[C@@H](O)[C@H](N)C[C@H](N)[C@H]3O[C@H]3O[C@H](CN)[C@@H](O)[C@H](O)[C@H]3N)O[C@@H]2CO)[C@H](N)[C@@H](O)[C@@H]1O [NEO, neomycin B], the “concentration displaying antifungal activity (antifungal MIC)” value [14] is given as 64 mg/L.
In the case of NC[C@@H]1O[C@H](O[C@H]2[C@@H](O)[C@H](O[C@@H]3[C@@H](O)[C@H](N)C[C@H](N)[C@H]3O[C@H]3O[C@H](CO)[C@@H](O)[C@H](O)[C@H]3N)O[C@@H]2CO)[C@H](N)[C@@H](O)[C@@H]1O [PAR, paromomycin], the “concentration displaying antifungal activity (antifungal MIC)” value [14] is given as 64 mg/L and the safe serum concentration [15] is given as 30 to 40 µg/mL.
In the case of CC[C@@H]([C@H](C)O)n1ncn(-c2ccc(N3CCN(c4ccc(OC[C@@H]5CO[C@@](Cn6cncn6)(c6ccc(F)cc6F)C5)cc4)CC3)cc2)c1=O [POS, posaconazole, reference compound], the “reduction of the MIC values of POS” value ([10]; in the presence of 3c) is reported as 16–64 fold and the “reduction of the MIC values of POS” value ([10]; in the presence of 3d) is reported as 16–32 fold.
In the case of [H]/N=C(/N)N[C@H]1[C@H](O)[C@@H](O)[C@H](O[C@@H]2O[C@@H](C)[C@](O)(C=O)[C@H]2O[C@@H]2O[C@@H](CO)[C@H](O)[C@@H](O)[C@@H]2NC)[C@@H](N/C(N)=N\[H])[C@@H]1O [STR, streptomycin], the “concentration displaying antifungal activity (antifungal MIC)” value [14] is listed as 64 mg/L and the safe serum concentration [15] is listed as 30 to 40 µg/mL.
